Reference: ChEMBL document CHEMBL1153726, “Synthesis and anticancer activity of sclerophytin-inspired hydroisobenzofurans” (Bioorg Med Chem Lett, 2009)
pIC50: −log10 of the molar value.

Columns and labels:
[1] = Antitumor activity against human KB3 cells after 96 hrs by MTT assay; assay type: functional, cell-based; details: KB3, 96 h
Summary of the method: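 Human KB-3 carcinoma cells exposed to increasing compound concentrations; viability read by MTT colorimetric assay after 96 h. Values are means of triplicate assays, expressed relative to untreated controls.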

ACHN = assay: Growth inhibition of human ACHN cells at 10 uM after 96 hrs by MTT assay; assay type: functional; set-up: scale not given: the % may be the effect or the level left
[2] = Growth inhibition of human Hs 578T cells at 10 uM after 96 hrs by MTT assay; assay type: functional; set-up: scale not given: the % may be the effect or the level left
SR = assay: Growth inhibition of human SR cells at 10 uM after 96 hrs by MTT assay; assay type: functional; set-up: scale not given: the % may be the effect or the level left
SK-OV-3 = assay: Growth inhibition of human SKOV3 cells at 10 uM after 96 hrs by MTT assay; assay type: functional; set-up: scale not given: the % may be the effect or the level left
SNB-19 = assay: Growth inhibition of human SNB19 cells at 10 uM after 96 hrs by MTT assay; assay type: functional; set-up: scale not given: the % may be the effect or the level left
NCI-H226 = assay: Growth inhibition of human NCI-H226 cells at 10 uM after 96 hrs by MTT assay; assay type: functional; set-up: scale not given: the % may be the effect or the level left
RXF 393 = assay: Growth inhibition of human RXF393 cells at 10 uM after 96 hrs by MTT assay; assay type: functional; set-up: scale not given: the % may be the effect or the level left
MDA-MB-468 = assay: Growth inhibition of human MDA-MB-468 cells at 10 uM after 96 hrs by MTT assay; assay type: functional; set-up: scale not given: the % may be the effect or the level left
[3] = Growth inhibition of human RPMI8266 cells at 10 uM after 96 hrs by MTT assay; assay type: functional; set-up: scale not given: the % may be the effect or the level left
KM12 = assay: Growth inhibition of human KM12 cells at 10 uM after 96 hrs by MTT assay; assay type: functional; set-up: scale not given: the % may be the effect or the level left
SK-MEL-28 = assay: Growth inhibition of human SK-MEL-28 cells at 10 uM after 96 hrs by MTT assay; assay type: functional; set-up: scale not given: the % may be the effect or the level left
MOLT-4 = assay: Growth inhibition of human MOLT4 cells at 10 uM after 96 hrs by MTT assay; assay type: functional; set-up: scale not given: the % may be the effect or the level left
UACC-257 = assay: Growth inhibition of human UACC257 cells at 10 uM after 96 hrs by MTT assay; assay type: functional; set-up: scale not given: the % may be the effect or the level left
Malme-3M = assay: Growth inhibition of human MALME-3M cells at 10 uM after 96 hrs by MTT assay; assay type: functional; set-up: scale not given: the % may be the effect or the level left
NCI-H522 = assay: Growth inhibition of human NCI-H522 cells at 10 uM after 96 hrs by MTT assay; assay type: functional; set-up: scale not given: the % may be the effect or the level left
MDA-MB-435 = assay: Growth inhibition of human MDA-MB-435 cells at 10 uM after 96 hrs by MTT assay; assay type: functional; set-up: scale not given: the % may be the effect or the level left
UO-31 = assay: Growth inhibition of human UO31 cells at 10 uM after 96 hrs by MTT assay; assay type: functional; set-up: scale not given: the % may be the effect or the level left
HCT-116 = assay: Growth inhibition of human HCT116 cells at 10 uM after 96 hrs by MTT assay; assay type: functional; set-up: scale not given: the % may be the effect or the level left
LOX IMVI = assay: Growth inhibition of human LOXIMVI cells at 10 uM after 96 hrs by MTT assay; assay type: functional; set-up: scale not given: the % may be the effect or the level left
OVCAR-8 = assay: Growth inhibition of human OVCAR8 cells at 10 uM after 96 hrs by MTT assay; assay type: functional; set-up: scale not given: the % may be the effect or the level left
NCI-H23 = assay: Growth inhibition of human NCI-H23 cells at 10 uM after 96 hrs by MTT assay; assay type: functional; set-up: scale not given: the % may be the effect or the level left
SF-268 = assay: Growth inhibition of human SF268 cells at 10 uM after 96 hrs by MTT assay; assay type: functional; set-up: scale not given: the % may be the effect or the level left
PC-3 = assay: Growth inhibition of human PC3 cells at 10 uM after 96 hrs by MTT assay; assay type: functional; set-up: scale not given: the % may be the effect or the level left
OVCAR-5 = assay: Growth inhibition of human OVCAR5 cells at 10 uM after 96 hrs by MTT assay; assay type: functional; set-up: scale not given: the % may be the effect or the level left
M14 = assay: Growth inhibition of human M14 cells at 10 uM after 96 hrs by MTT assay; assay type: functional; set-up: scale not given: the % may be the effect or the level left
BT-549 = assay: Growth inhibition of human BT549 cells at 10 uM after 96 hrs by MTT assay; assay type: functional; set-up: scale not given: the % may be the effect or the level left
SNB-75 = assay: Growth inhibition of human SNB75 cells at 10 uM after 96 hrs by MTT assay; assay type: functional; set-up: scale not given: the % may be the effect or the level left
OVCAR-4 = assay: Growth inhibition of human OVCAR4 cells at 10 uM after 96 hrs by MTT assay; assay type: functional; set-up: scale not given: the % may be the effect or the level left
SK-MEL-5 = assay: Growth inhibition of human SK-MEL-5 cells at 10 uM after 96 hrs by MTT assay; assay type: functional; set-up: scale not given: the % may be the effect or the level left
HT-29 = assay: Growth inhibition of human HT-29 cells at 10 uM after 96 hrs by MTT assay; assay type: functional; set-up: scale not given: the % may be the effect or the level left
HL-60(TB) = assay: Growth inhibition of human HL-60(TB) cells at 10 uM after 96 hrs by MTT assay; assay type: functional; set-up: scale not given: the % may be the effect or the level left
U-251 = assay: Growth inhibition of human U251 cells at 10 uM after 96 hrs by MTT assay; assay type: functional; set-up: scale not given: the % may be the effect or the level left
MDA-MB-231 = assay: Growth inhibition of human MDA-MB-231 cells at 10 uM after 96 hrs by MTT assay; assay type: functional; set-up: scale not given: the % may be the effect or the level left
COLO 205 = assay: Growth inhibition of human COLO205 cells at 10 uM after 96 hrs by MTT assay; assay type: functional; set-up: scale not given: the % may be the effect or the level left
SF-539 = assay: Growth inhibition of human SF539 cells at 10 uM after 96 hrs by MTT assay; assay type: functional; set-up: scale not given: the % may be the effect or the level left
HOP-92 = assay: Growth inhibition of human HOP92 cells at 10 uM after 96 hrs by MTT assay; assay type: functional; set-up: scale not given: the % may be the effect or the level left
NCI/ADR-RES = assay: Growth inhibition of human NCI/ADR-RES cells at 10 uM after 96 hrs by MTT assay; assay type: functional; set-up: scale not given: the % may be the effect or the level left
UACC-62 = assay: Growth inhibition of human UACC62 cells at 10 uM after 96 hrs by MTT assay; assay type: functional; set-up: scale not given: the % may be the effect or the level left
HCT-15 = assay: Growth inhibition of human HCT15 cells at 10 uM after 96 hrs by MTT assay; assay type: functional; set-up: scale not given: the % may be the effect or the level left
A498 = assay: Growth inhibition of human A498 cells at 10 uM after 96 hrs by MTT assay; assay type: functional; set-up: scale not given: the % may be the effect or the level left
786-0 = assay: Growth inhibition of human 786-0 cells at 10 uM after 96 hrs by MTT assay; assay type: functional; set-up: scale not given: the % may be the effect or the level left
HCC 2998 = assay: Growth inhibition of human HCC2998 cells at 10 uM after 96 hrs by MTT assay; assay type: functional; set-up: scale not given: the % may be the effect or the level left
SK-MEL-2 = assay: Growth inhibition of human SK-MEL-2 cells at 10 uM after 96 hrs by MTT assay; assay type: functional; set-up: scale not given: the % may be the effect or the level left
DU-145 = assay: Growth inhibition of human DU145 cells at 10 uM after 96 hrs by MTT assay; assay type: functional; set-up: scale not given: the % may be the effect or the level left
SN12C = assay: Growth inhibition of human SN12C cells at 10 uM after 96 hrs by MTT assay; assay type: functional; set-up: scale not given: the % may be the effect or the level left
SW-620 = assay: Growth inhibition of human SW620 cells at 10 uM after 96 hrs by MTT assay; assay type: functional; set-up: scale not given: the % may be the effect or the level left
TK-10 = assay: Growth inhibition of human TK10 cells at 10 uM after 96 hrs by MTT assay; assay type: functional; set-up: scale not given: the % may be the effect or the level left
T47D = assay: Growth inhibition of human T47D cells at 10 uM after 96 hrs by MTT assay; assay type: functional; set-up: scale not given: the % may be the effect or the level left
IGROV-1 = assay: Growth inhibition of human IGROV1 cells at 10 uM after 96 hrs by MTT assay; assay type: functional; set-up: scale not given: the % may be the effect or the level left
NCI-H460 = assay: Growth inhibition of human NCI-H460 cells at 10 uM after 96 hrs by MTT assay; assay type: functional; set-up: scale not given: the % may be the effect or the level left
HOP-62 = assay: Growth inhibition of human HOP62 cells at 10 uM after 96 hrs by MTT assay; assay type: functional; set-up: scale not given: the % may be the effect or the level left
NCI-H322M = assay: Growth inhibition of human NCI-H322M cells at 10 uM after 96 hrs by MTT assay; assay type: functional; set-up: scale not given: the % may be the effect or the level left
K562 = assay: Growth inhibition of human K562 cells at 10 uM after 96 hrs by MTT assay; assay type: functional; set-up: scale not given: the % may be the effect or the level left
CCRF-CEM = assay: Growth inhibition of human CCRF-CEM cells at 10 uM after 96 hrs by MTT assay; assay type: functional; set-up: scale not given: the % may be the effect or the level left
A549 = assay: Growth inhibition of human A549 cells at 10 uM after 96 hrs by MTT assay; assay type: functional; set-up: scale not given: the % may be the effect or the level left
MCF7 = assay: Growth inhibition of human MCF7 cells at 10 uM after 96 hrs by MTT assay; assay type: functional; set-up: scale not given: the % may be the effect or the level left
OVCAR-3 = assay: Growth inhibition of human OVCAR-3 cells at 10 uM after 96 hrs by MTT assay; assay type: functional; set-up: scale not given: the % may be the effect or the level left
EKVX = assay: Growth inhibition of human EKVX cells at 10 uM after 96 hrs by MTT assay; assay type: functional; set-up: scale not given: the % may be the effect or the level left

C=C(C)[C@H]1CC=C(C)[C@@]2(O)[C@@H]1[C@H](c1cccc3ccccc13)O[C@@H]2C(=O)OC
pIC50 [1]: 5.00

C=C(C)[C@H]1CC=C(C)[C@@]2(O)[C@@H]1[C@H](c1ccc(Cl)cc1Cl)O[C@@H]2C(=O)OCC
Activity (ACHN): 109.85%
Activity [2]: 100.26%
Activity (SR): 82.5%
Activity (SK-OV-3): 98.68%
Activity (SNB-19): 87.9%
Activity (NCI-H226): 97.47%
Activity (RXF 393): 95.61%
Activity (MDA-MB-468): 94.32%
Activity [3]: 106.77%
Activity (KM12): 99.49%
Activity (SK-MEL-28): 113.23%
Activity (MOLT-4): 98.02%
Activity (UACC-257): 94.54%
Activity (Malme-3M): 117.74%
Activity (NCI-H522): 82.73%
Activity (MDA-MB-435): 107.24%
Activity (UO-31): 90.72%
Activity (HCT-116): 84.08%
Activity (LOX IMVI): 98%
Activity (OVCAR-8): 94.44%
Activity (NCI-H23): 97.89%
Activity (SF-268): 100.46%
Activity (PC-3): 99.33%
Activity (OVCAR-5): 103.98%
Activity (M14): 104.29%
Activity (BT-549): 139.44%
Activity (SNB-75): 82.61%
Activity (OVCAR-4): 93.31%
Activity (SK-MEL-5): 102.55%
Activity (HT-29): 93.83%
Activity (HL-60(TB)): 100.94%
Activity (U-251): 103.59%
Activity (MDA-MB-231): 101.68%
Activity (COLO 205): 122.22%
Activity (SF-539): 100.6%
Activity (HOP-92): 94.71%
Activity (NCI/ADR-RES): 101.67%
Activity (UACC-62): 84.48%
pIC50 [1]: 5.52
Activity (HCT-15): 108.1%
Activity (A498): 102.47%
Activity (786-0): 87.09%
Activity (HCC 2998): 108.86%
Activity (SK-MEL-2): 106.54%
Activity (DU-145): 110.29%
Activity (SN12C): 98.08%
Activity (SW-620): 97.1%
Activity (TK-10): 119.56%
Activity (T47D): 94.32%
Activity (IGROV-1): 82.34%
Activity (NCI-H460): 108.8%
Activity (HOP-62): 92.21%
Activity (NCI-H322M): 113.73%
Activity (K562): 79.96%
Activity (CCRF-CEM): 98.31%
Activity (A549): 90.16%
Activity (MCF7): 104.98%
Activity (OVCAR-3): 112.11%
Activity (EKVX): 104.39%

C=C(C)[C@H]1CC=C(C)[C@@]2(O)[C@@H]1[C@H](c1ccccc1Br)O[C@@H]2C(=O)O
pIC50 [1]: < 4.00

C=C(C)[C@H]1CC(=O)C(C)=C2[C@@H](C(=O)OCC)O[C@@H](c3cccc(Br)c3)[C@@H]21
pIC50 [1]: 4.52
